UBC13 polyUb: blocks human UBC13 polyubiquitin chain formation; TR-FRET; 330,000 compounds, 0.47% hits; inhibition, % at 20 µM; in the data active = inhibition above about 45%, passing the limit was not always enough; inconclusive = no clear call, values can overlap the other calls
ZTA counter: counter-screen for EBNA-1 inhibitors: inhibitors of Epstein-Barr virus ZTA | 320,000 compounds, 0.15% hits | inhibition, % at 11 µM | AID 2234 | ZTA-DNA binding, fluorescence polarization | P03206; in the data active = inhibition above about 33%
Target sequence (P03206 whole entry, looked up): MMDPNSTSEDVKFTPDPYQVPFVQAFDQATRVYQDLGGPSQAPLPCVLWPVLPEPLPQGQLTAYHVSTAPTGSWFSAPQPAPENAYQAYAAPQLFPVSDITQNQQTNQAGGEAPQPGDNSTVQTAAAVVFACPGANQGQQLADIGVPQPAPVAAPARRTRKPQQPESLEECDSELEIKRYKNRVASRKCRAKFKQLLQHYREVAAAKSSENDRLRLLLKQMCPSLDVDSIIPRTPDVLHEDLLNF
Apaf-1 inh: inhibitors of human Apaf-1 apoptosome. O14727. AID 489030. 330,000 compounds, 0.71% hits. reconstituted apoptosome caspase-3 activity, DEVD-Rh110 fluorescence. inhibition, % at 20 µM; active = inhibition of at least 40% at 20 µM
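Material: reconstituted apoptosome with Apaf-1, cytochrome c, caspase-9, procaspase-3, dATP. Technique: Rh110 fluorescence intensity. Buffer or medium: pH 7.5 Hepes buffer with CHAPS, BSA, DTT. Times: 30 min plus 50 min, RT.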
PREPL inh: inhibits the human prolyl oligopeptidase-like enzyme | 320,000 compounds, 0.68% hits | inhibition, % at 5.96 µM | recombinant PREPL, fluorescence polarization activity-based probe | Q4J6C6; in the data active = inhibition above about 43%
EBNA-1 inhibitor: blocks EBNA-1 binding to DNA; EBNA-1 DNA binding, fluorescence polarization; inhibition, % at 14.8 µM; 300,000 compounds, 0.34% hits; in the data active = inhibition above about 28%
Casp3 counter: counter-screen for UBC13 inhibitors: human caspase-3 inhibition; 1,400 compounds, 4% hits; inhibition, % at 20 µM; shares compounds with UBC13 polyUb; Recombinant caspase-3, Caspase-Glo 3/7 luminescence, 60 min; AID 488856;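 active = mean inhibition across replicates above about 26%, limit read from the data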
Target sequence (P42574 whole entry, looked up): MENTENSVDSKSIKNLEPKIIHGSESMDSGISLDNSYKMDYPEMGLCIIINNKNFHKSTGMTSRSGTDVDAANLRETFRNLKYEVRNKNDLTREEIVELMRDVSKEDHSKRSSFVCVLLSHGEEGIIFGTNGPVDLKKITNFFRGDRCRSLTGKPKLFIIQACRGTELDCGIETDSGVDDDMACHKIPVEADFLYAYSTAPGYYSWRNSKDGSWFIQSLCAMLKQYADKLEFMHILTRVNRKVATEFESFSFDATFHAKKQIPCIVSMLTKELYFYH
UBC13 confirm: confirmation of human UBC13 polyubiquitin inhibitors; shares compounds with UBC13 polyUb; UBC13 polyubiquitination, TR-FRET, biochemical; inhibition, % at 10 µM; 1,400 compounds, 68% hits; AID 488859; in the data active = inhibition above about 45%; inconclusive = no clear call, values can overlap the other calls
Numbers stand for hits; . = inactive; ? = inconclusive; / = no result given. Rows were chosen to be rich in hits. Some 1.7% of all compounds tested hit in one or more screens of this group.

SMILES	UBC13 polyUb	ZTA counter	Apaf-1 inh	PREPL inh	EBNA-1 inhibitor	Casp3 counter	UBC13 confirm
COc1ccc(N2C(=O)CCC2(C(N)=O)c2ccccc2)cc1 (stereo not given)	.	.	.	.	.	/	/
COc1ccccc1NC(=O)Nc1nc(C(C)(C)C)cs1	53.2	.	.	.	.	.	54.8
CCc1ccc(C2CC(c3ccc(F)cc3)Nc3nc(N)nn32)cc1 (stereo not given)	49	.	.	.	.	.	.
Cc1ccc(Nc2ncnc3sc(C)c(C)c23)cc1	.	.	.	.	.	/	/
N#Cc1ccc(OCC(=O)N2CCN(C(=O)c3ccco3)CC2)cc1	.	.	.	.	/	/	/
COc1ccc(N(CC(=O)Nc2ccc3c(c2)OCO3)S(C)(=O)=O)c(OC)c1	.	.	.	.	.	/	/
Cc1ccccc1N=Cc1cc2c(cc1[N+](=O)[O-])OCO2	.	.	.	.	.	/	/
O=C(CCNC(=O)c1ccccc1Cl)Nc1nc2ccccc2s1	79.6	.	.	.	.	.	100.8
COc1ccc(Cl)cc1Nc1nc(NCCO)nc(N2CCCCC2)n1	62	.	.	.	.	.	.
Cn1c(=O)c2c(ncn2Cc2cccc(Cl)c2)n(C)c1=O	74.3	.	.	.	.	.	74.9
CC(C)(C)c1cc(C(=O)N/N=C/c2ccccn2)n[nH]1	62.1	.	.	.	.	.	.
COc1ccc(C)cc1NC(=O)N1CCC(CO)(CC2CCCCO2)CC1 (stereo not given)	.	.	.	.	.	/	/
Cc1cccc(NC(=S)NC2CCCCC2)n1	.	.	.	.	.	/	/
C=CCCCCCCCCC(=O)N1CCN(c2cc3c(cc2F)c(=O)c(C(=O)O)cn3CC)CC1	47	.	.	.	.	.	.
CN(Cc1cccs1)C(=O)CCNS(=O)(=O)c1ccc(Br)cc1	.	.	.	.	/	/	/
O=C(Nc1ccc(C(=O)NCCCN2CCN(c3ccc(F)cc3)CC2)cc1)C1=CSCCO1	65	.	.	.	.	.	97
CCCCNc1cc(C)nc(NCc2ccccc2)n1	48	.	.	.	.	.	56
CN(C)CCCN(C(=O)c1ccc(S(=O)(=O)N(C)C2CCCCC2)cc1)c1nc2ccc(F)cc2s1	.	.	.	.	.	/	/
CCN1CCN(C(=O)c2cc(-c3ccco3)nc3ccccc23)CC1	52	.	.	.	/	.	.
O=C(O)Cn1ccc2cc(S(=O)(=O)N3CCCCCC3)ccc21	.	.	.	.	.	/	/
CC(C)CC(C(=O)NC(C)(C)C)N(Cc1cccs1)C(=O)c1snc(C(N)=O)c1N (stereo not given)	65	.	.	.	.	.	67
CCOC(=O)c1sc2nc(C3CC3)cc(-c3ccc(OC)cc3)c2c1N	48	.	.	.	.	.	?
COc1cccc(NC(=O)CSc2nc(N)cc(N)n2)c1	.	.	.	.	.	/	/
Cc1cc(Nc2ccccc2)nc(NCc2ccccc2)n1	46	.	.	.	.	.	50
CCOC(=O)Cn1c(=O)c(-c2ccccc2NCc2ccccc2)nc2ccccc21	.	.	.	.	.	/	/
SMILES	UBC13 polyUb	ZTA counter	Apaf-1 inh	PREPL inh	EBNA-1 inhibitor	Casp3 counter	UBC13 confirm
C#CC(C)OC(=O)C(C)NC(=O)c1ccccc1 (stereo not given)	.	.	.	.	.	/	/
Cc1cc(C(=O)Nc2ccccc2Cc2ccccc2)no1	.	.	.	.	.	/	/
CCOC(=O)c1ccc(NC(=O)c2nc[nH]c2C(=O)N[C@H](C)c2ccccc2)cc1	70.3	.	.	.	.	.	.
CCOc1cccc(-c2nn(-c3ccccc3)cc2/C=C(/C#N)C(=O)NCCCn2ccnc2)c1	.	.	.	.	.	/	/
O=C(O)c1cc(/C=N\O)ccc1OCc1ccccc1	.	.	.	.	.	/	/
CCOC(=O)c1ccc(NC(=O)c2nc[nH]c2C(=O)N[C@@H](C)C(=O)OC(C)(C)C)cc1	58.0	.	.	.	.	.	.
COc1ccc(C(C(=O)NC2CCCC2)N(Cc2ccccc2)C(=O)c2nsc(Cl)c2Cl)cc1 (stereo not given)	.	.	.	.	.	/	/
O=C(CCCCCN1C(=O)c2ccccc2C1=O)NCCc1nc2ccccc2[nH]1	56	.	.	.	.	.	53
O=C(NCc1ccccc1)C1CCCN(c2cnccn2)C1 (stereo not given)	.	.	.	.	.	/	/
COc1ccc(C)cc1NC(=O)c1c([N+](=O)[O-])cnn1C	.	.	.	.	.	/	/
O=C(N/N=C/c1ccsc1)C1CC1	.	.	.	.	.	/	/
C=CCNC(=S)N1CCN(c2cc3c(cc2F)c(=O)c(C(=O)O)cn3CC)CC1	.	.	.	.	.	/	/
CN(C)c1ccc(NC(=O)CCCCCn2nnc3ccccc3c2=O)cc1	.	.	.	.	.	/	/
CCCCC(=O)Nc1cccc(NC(=S)NC(=O)Cc2ccccc2)c1	.	.	.	.	.	/	/
O=C(CCCCCN1C(=O)c2cccc3cccc(c23)C1=O)NC1CCS(=O)(=O)C1 (stereo not given)	83	.	.	.	.	.	98
CCC[C@H](CN[C@@H](CNC)[C@H](C)CC)NCCc1cc(C(F)(F)F)cc(C(F)(F)F)c1	85.5	.	.	.	.	.	73.1
CNC(=O)COC(=O)/C=C/c1cn(-c2ccccc2)nc1-c1ccc(C)o1	54.8	.	.	.	.	.	.
CN1CCN(C2Cc3ccccc3Sc3ccc(Cl)cc32)CC1 (stereo not given)	45	.	.	.	.	.	.
CCOC(=O)N1CCN(c2nc(C)cc(C(F)(F)F)n2)CC1	.	.	.	.	.	/	/
FC(F)(F)c1cc(CCN2CCNC[C@H]2Cc2cccc3ccccc23)cc(C(F)(F)F)c1	96.1	.	72.4	.	.	.	98.2
O=C(Nc1ccc(C2=NCCN2)cc1)c1ccc(C(=O)Nc2ccc(C3=NCCN3)cc2)c(Cl)c1	104	.	.	.	.	.	118
Cc1cc(C)n(CC(O)Cn2ccc3ccccc32)n1 (stereo not given)	.	.	.	.	.	/	/
COc1ccc(OCc2nc3c4cc(OC)c(OC)cc4nc(=S)n3[nH]2)cc1	58.6	.	.	.	.	.	.
CCN(CC(=O)Nc1c(F)cccc1F)C(=O)CCOc1ccccc1	55	.	.	.	.	.	.

Screens from PubChem BioAssay.
